16 molecules from ChEMBL document CHEMBL3045046, “Synthesis, herbicidal activities, and 3D-QSAR of 2-cyanoacrylates containing aromatic methylamine moieties” (J Agric Food Chem, 2008) can be followed below.

What all share (assay type): functional
For experiment [1], the system named is Amaranthus retroflexus. Put plainly: Herbicidal activity against Amaranthus retroflexus assessed as inhibition of herb growth at 1.5 kg/ha during preemergence treatment protocol. The settings on record: pre-emergence, read-out: GI.
For experiment [2], the system named is Digitaria sanguinalis. The experiment in a line: Herbicidal activity against hairy Digitaria sanguinalis (hairy crabgrass) assessed as inhibition of herb growth at 1.5 kg/ha during postemergence treatment protocol. The conditions noted are these: post-emergence, read-out: GI.
Experiment [3] deals with Medicago sativa. The experiment in a line: Herbicidal activity against Medicago sativa (alfalfa) assessed as inhibition of herb growth at 1.5 kg/ha during postemergence treatment protocol. The settings on record: post-emergence, read-out: GI.
Experiment [4] relates to Amaranthus retroflexus. Put plainly: Herbicidal activity against Amaranthus retroflexus assessed as inhibition of herb growth at 1.5 kg/ha during postemergence treatment protocol. The settings on record: post-emergence, read-out: GI.
For experiment [5], the system named is Brassica napus. Put plainly: Herbicidal activity against Brassica napus (oilseed rape) assessed as inhibition of herb growth at 1.5 kg/ha during postemergence treatment protocol. The settings on record: post-emergence, read-out: GI.
In experiment [6] the test system is Spinacia oleracea. The experiment in a line: Inhibition of photosynthetic electron transport in Spinacia oleracea (spinach)isolated chloroplasts assessed as inhibition of Hill reaction. In a few lines:
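Chloroplasts from fresh spinach leaves, homogenised in ice-cold pH 7.8 buffer (0.4 M sucrose, 10 mM NaCl, 50 mM Tris-HCl), spun 3 min 120g then 5 min 1000g at 4 °C. Reaction buffer 350 mM NaCl, 10 mM Tris-HCl pH 7.8 with DCPIP; 2 min light (360 µmol m^-2 s^-1), DCPIP reduction at 620 nm. Compounds 0.01 mg/L–0.3 mg/mL in […]/water, ≥triplicate; IC50 by log-linear regression.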

Experiment [7] has as its system Digitaria sanguinalis. Put plainly: Herbicidal activity against hairy Digitaria sanguinalis (hairy crabgrass) assessed as inhibition of herb growth at 1.5 kg/ha during preemergence treatment protocol. The settings on record: pre-emergence, read-out: GI.
Experiment [8] relates to Medicago sativa. The experiment in a line: Herbicidal activity against Medicago sativa (alfalfa) assessed as inhibition of herb growth at 1.5 kg/ha during preemergence treatment protocol. The conditions noted are these: pre-emergence, read-out: GI.
Experiment [9] deals with Brassica napus. Put plainly: Herbicidal activity against Brassica napus (oilseed rape) assessed as inhibition of herb growth at 1.5 kg/ha during preemergence treatment protocol. The conditions noted are these: pre-emergence, read-out: GI.
Where [10] appears, read: Spinacia oleracea, read-out: pIC50 (converted).

SMILES strings stand for the structures.

`CCOCCOC(=O)/C(C#N)=C(\NCc1cnc(OCC)s1)C(C)C`: the inhibition of growth at 1500 g/ha in experiment [1] turned out to be 37.8%; in experiment [2] it was 51.2%; in experiment [3], 41.4%; in [4], 100%; in experiment [5], 100%; in experiment [7], 0%. Further, the inhibition of growth at 1500 g/ha in experiment [8] was 5.4%; in experiment [9], 48.7%. The IC50 in experiment [6] was 0.223 ppm; in [6] (setting [10]), 224 nM.

Consider `CCCOc1ncc(CN/C(SC)=C(/C#N)C(=O)OCCOCC)s1`, for which the inhibition of growth at 1500 g/ha was found to be 27% in [1]; 49.6% in experiment [2]; 57.3% in [3]; 100% in [4]; 100% in experiment [5]; 0% in experiment [7]. Further, the inhibition of growth at 1500 g/ha in experiment [8] worked out at 17.6%; in experiment [9], 0%. For the same molecule, the IC50 is 0.05 ppm in [6] and 50.1 nM in experiment [6] (setting [10]).

In the case of `CCCOc1ncc(CN/C(=C(/C#N)C(=O)OCCOCC)C(C)C)s1`, the inhibition of growth at 1500 g/ha in experiment [1] came to 27%; in experiment [2] it was 52.8%; in experiment [3], 48.7%; in experiment [4] it was 100%; in experiment [5], 100%; in experiment [7] it was 6.9%. Besides, the values for the inhibition of growth at 1500 g/ha in experiment [8] and in [9] were 0% and 9.8%, respectively. The IC50 is 0.08 ppm in experiment [6] and 79.4 nM in [6] (setting [10]).

Regarding `CCOCCOC(=O)/C(C#N)=C(\NCc1cnc(OC(C)C)s1)SC`, the inhibition of growth at 1500 g/ha in experiment [1] turned out to be 40.5%; in experiment [2] it was 54.4%; in experiment [3], 53.6%; in [4], 100%; in experiment [5], 100%; in experiment [7] it was 14.8%. The inhibition of growth at 1500 g/ha in experiment [8] was determined as 4.5%; in experiment [9], 26%. The IC50 in experiment [6] was 0.07 ppm; in experiment [6] (setting [10]), 70.8 nM.

Regarding `CCOCCOC(=O)/C(C#N)=C(\NCc1ccc(Br)nc1)SC`, the inhibition of growth at 1500 g/ha in [1] worked out at 91.9%; in experiment [2] it was 60%; in [3], 59.9%; in experiment [4], 100%; in experiment [5], 100%; in experiment [7], 0%. The inhibition of growth at 1500 g/ha in experiment [8] was found to be 12%; in experiment [9], 23.9%. In addition, the IC50 was 0.084 ppm in experiment [6] and 83.2 nM in [6] (setting [10]).

With `CCOCCOC(=O)/C(C#N)=C(/CC)NCc1ccc(Br)nc1`, the inhibition of growth at 1500 g/ha was 21.6% in experiment [1]; 95.2% in experiment [2]; 77.8% in [3]; 100% in [4]; 100% in experiment [5]; 18.8% in experiment [7]. Besides, the inhibition of growth at 1500 g/ha in experiment [8] is 28.8%; in [9] it was 71.9%. Also, the IC50 in [6] was 0.335 ppm; in experiment [6] (setting [10]), 339 nM.

`CCOCCOC(=O)/C(C#N)=C(\NCc1ccc(Br)nc1)C(C)C`: the inhibition of growth at 1500 g/ha in experiment [1] was 48.6%; in experiment [2], 42.4%; in experiment [3], 32.1%; in experiment [4], 97.8%; in experiment [5] it was 100%; in [7] it was 16.8%. Also, the inhibition of growth at 1500 g/ha in experiment [8] worked out at 0%; in experiment [9], 68.7%. Also, the IC50 is 0.099 ppm in experiment [6] and 100 nM in experiment [6] (setting [10]).

Regarding `CCOCCOC(=O)/C(C#N)=C(\NCc1ccc(N(C)C)nc1)SC`, the inhibition of growth at 1500 g/ha in experiment [1] is 13.5%; in [2], 45.6%; in experiment [3], 51.6%; in experiment [4] it was 80.9%; in experiment [5], 100%; in experiment [7], 28.7%. Moreover, the values for the inhibition of growth at 1500 g/ha in experiment [8] and in experiment [9] were 0% and 37.4%, respectively. The IC50 in experiment [6] is 0.292 ppm; in experiment [6] (setting [10]), 295 nM.

Consider `CCOCCOC(=O)/C(C#N)=C(\NCc1ccc(N(C)C)nc1)C(C)C`, for which the inhibition of growth at 1500 g/ha in experiment [1] turned out to be 75.7%; in [2], 88%; in experiment [3], 58.3%; in experiment [4] it was 100%; in experiment [5], 100%; in experiment [7], 52.5%. The inhibition of growth at 1500 g/ha in experiment [8] is 27.9%; in experiment [9], 29.3%. The IC50 in experiment [6] was 0.086 ppm; in experiment [6] (setting [10]), 85.1 nM.

As to `CCOCCOC(=O)/C(C#N)=C(\NCc1ccc(OCC(F)(F)F)nc1)SC`, the inhibition of growth at 1500 g/ha in [1] stood at 0%; in experiment [2], 100%; in [3] it was 54.2%; in experiment [4], 100%; in experiment [5], 100%; in experiment [7], 0%. Besides, the inhibition of growth at 1500 g/ha came out at 0% in experiment [8] and 10% in experiment [9]. In addition, the IC50 was 0.048 ppm in experiment [6] and 47.9 nM in [6] (setting [10]).

Consider `CCOCCOC(=O)/C(C#N)=C(\NCc1cnc(Cl)s1)C(C)C`, for which the inhibition of growth at 1500 g/ha in experiment [1] turned out to be 67.6%; in experiment [2], 45.6%; in [3], 37.1%; in experiment [4], 100%; in experiment [5], 100%; in experiment [7], 28.7%. For the same molecule, the inhibition of growth at 1500 g/ha amounted to 15.7% in [8] and 70.3% in [9]. In addition, the IC50 is 0.161 ppm in [6] and 162 nM in [6] (setting [10]).

In the case of `CCOCCOC(=O)/C(C#N)=C(\NCc1cnc(Br)s1)SC`, the inhibition of growth at 1500 g/ha was determined as 29.7% in experiment [1]; 36% in experiment [2]; 26.8% in experiment [3]; 88% in [4]; 100% in [5]; 8.9% in experiment [7]. For the same molecule, the inhibition of growth at 1500 g/ha in [8] amounted to 8.2%; in experiment [9], 28.7%. In addition, the IC50 in experiment [6] is 0.102 ppm; in [6] (setting [10]) it was 102 nM.

As to `CCOCCOC(=O)/C(C#N)=C(\NCc1cnc(Br)s1)C(C)C`, the inhibition of growth at 1500 g/ha stood at 18.9% in experiment [1]; 48% in [2]; 30.8% in experiment [3]; 100% in experiment [4]; 100% in experiment [5]; 3% in experiment [7]. Also, the inhibition of growth at 1500 g/ha in experiment [8] was determined as 1.7%; in [9], 82.2%. Also, the IC50 in experiment [6] was 0.107 ppm; in experiment [6] (setting [10]) it was 107 nM.

Consider `CCOCCOC(=O)/C(C#N)=C(\NCc1cnc(OCC)s1)SC`, for which the inhibition of growth at 1500 g/ha in [1] worked out at 43.2%; in experiment [2] it was 51.2%; in experiment [3], 62.6%; in experiment [4], 100%; in [5], 100%; in experiment [7], 44.6%. The figures for the inhibition of growth at 1500 g/ha in experiment [8] and in [9] were 14.8% and 23.3%, respectively. Further, the IC50 is 0.115 ppm in experiment [6] and 115 nM in [6] (setting [10]).

In the case of `CCOCCOC(=O)/C(C#N)=C(\NCc1ccc(Cl)cc1)SC`, the inhibition of growth at 1500 g/ha in experiment [1] came to 59.4%; in [2], 31.2%; in experiment [3], 12.9%; in experiment [4], 100%; in experiment [5], 100%; in experiment [7], 24.8%. Moreover, the inhibition of growth at 1500 g/ha in [8] was 0%; in experiment [9], 24.9%. The values for the IC50 in experiment [6] and in experiment [6] (setting [10]) were 0.026 ppm and 25.7 nM, respectively.

For `CCOCCOC(=O)/C(C#N)=C(\NCc1ccc(Cl)nc1)SC`, the inhibition of growth at 1500 g/ha was 13.7% in experiment [1]; 89.9% in experiment [2]; 41.3% in experiment [3]; 100% in experiment [4]; 100% in experiment [5]; 18.6% in [7]. Further, the inhibition of growth at 1500 g/ha is 1.5% in experiment [8] and 68.9% in experiment [9]. Further, the IC50 is 0.167 ppm in [6] and 166 nM in experiment [6] (setting [10]).
